Bioassay records deposited in PubChem BioAssay by several laboratories.
APP 5UTR inh – inhibitors of APP translation via 5'UTR reporter, primary screen, APP 5'UTR luciferase, SH-SY5Y cells; AID 1285, 2008; inhibition, % at 2 µM; 190,000 tested, 0.82% active; SH-SY5Y APP 5'UTR-luciferase reporter, luminescence;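 active means inhibition above a set limit, derived from the sample mean plus 3 SD, cut at about 45% in these data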
STAT1 activator – STAT1 signaling activators, primary screen, cell-based, HTS, luciferase reporter. activation (% of control), % at 5.5 µM. NIH 3T3 STAT1-luciferase reporter, IFN-gamma, luminescence; 100% = IFN-gamma alone, no compound. 200,000 tested, 2.6% active;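 active means activation above the screen-wide mean activation plus 3 SD, cut at about 130% in these data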;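 further: raw ratio to IFN-gamma control signal so 100% means no change and 0% no light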
APP 5'UTR act – activators of APP 5'UTR luciferase reporter, primary screen, SH-SY5Y cells; activation, % at 2 µM; 190,000 tested, 1% active; SH-SY5Y APP 5'UTR luciferase reporter, luminescence; zero percent = DMSO vehicle wells; AID 1276, 2008;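 active means activation above a set limit, based on mean plus 3 SD of controls, cut at about 140% in these data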
FLuc act counter – FLuc activators, initial screening, artefact control for FLuc-dependent activation tests, biochemical, ATPlite luminescence. ATPlite luciferase biochemical, 10 min; 0 = ATP-free wells, 1 = DMSO control. Luciferin 4-monooxygenase (Photinus pyralis), P08659. activation factor at 10 µM. 200,000 tested, under 10 active. AID 1027, 2008;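 active means luciferase activation factor, scaled between plate controls, of at least 2 with compound at 10 µM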
Target sequence (P08659 whole entry, looked up): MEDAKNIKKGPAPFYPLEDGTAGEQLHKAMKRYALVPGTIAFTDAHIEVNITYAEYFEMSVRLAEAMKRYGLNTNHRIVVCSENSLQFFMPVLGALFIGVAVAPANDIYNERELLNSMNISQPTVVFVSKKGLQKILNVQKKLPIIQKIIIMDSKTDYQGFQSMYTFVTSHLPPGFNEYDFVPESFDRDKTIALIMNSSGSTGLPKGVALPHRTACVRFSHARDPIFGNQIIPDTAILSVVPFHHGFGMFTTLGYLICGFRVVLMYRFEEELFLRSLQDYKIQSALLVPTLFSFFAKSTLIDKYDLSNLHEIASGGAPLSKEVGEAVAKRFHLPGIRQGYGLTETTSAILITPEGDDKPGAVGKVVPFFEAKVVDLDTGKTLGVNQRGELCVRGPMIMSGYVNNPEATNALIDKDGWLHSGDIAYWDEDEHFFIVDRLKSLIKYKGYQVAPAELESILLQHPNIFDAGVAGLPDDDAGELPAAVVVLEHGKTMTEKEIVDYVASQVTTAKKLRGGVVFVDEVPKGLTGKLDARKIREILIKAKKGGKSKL
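assay system = Luciferase/luciferin detection reagent, cell-free biochemical luciferase assay | also added = ATP substrate | times = 10 min post-reagent at room temperature | measured by = luminescence from luciferase reaction | measure = luciferase activation, seen as luminescence increase over controls | benchmarks = low control with PBS replacing ATP, high control enzyme plus ATP without compound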
NF-kB expr up – activators of NF-kB expression in neurons, primary screen, cell-based, HTS; AID 1239, 2008; human neuronal cells, NF-kB reporter expression; stronger effect = higher value; 190,000 tested, 1.6% active; fold change at 12.5 µM; in the data active means fold change above about 3.3
FLuc inhib CS – firefly luciferase enzyme inhibitors, primary screen, artefact control for luciferase-based inhibitor screens, biochemical, luminescence, ATPLite | Luciferin 4-monooxygenase (Photinus pyralis), P08659 | 10 min | inhibition, % at 10 µM | 200,000 tested, 1.5% active;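 active means inhibition above about 50% when tested at 10 µM, limit read from the data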
STAT1 act conf – STAT1 signaling activators, confirmation, cell-based, HTS, luciferase reporter | activation (% of control), % at 5.7 µM | NIH 3T3 STAT1-luciferase reporter, IFN-gamma potentiation, luminescence; 100% = IFN-gamma EC80 alone, no compound | shares compounds with STAT1 activator | 1,200 tested, 97% active;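 active means activation above a set limit carried over from the earlier primary STAT1 screen, cut at about 140% in these data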;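 further: simple ratio to median IFN-gamma plus DMSO wells so 0% means no light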
NFkB act STAT1ct – NF-kB reporter activators, TNF-alpha stimulated, counter-screen for STAT1 activator project, cell-based, HEK293T, luciferase luminescence; activation (% of control), % at 5.7 µM; 100% = TNF-alpha with vehicle only; 1,200 tested, 43% active; shares compounds with STAT1 activator;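 active means activation above the mean of solvent-only control wells plus 3 SD, set per campaign, cut at about 130% in these data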;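 further: TNF-alpha given at a submaximal dose yielding about 80% of full reporter signal; values are well signal over median control so 100% means no change and 0% no light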
STAT3 act 2 – STAT3 reporter activation by STAT1 hits, confirmation, counter-screen for STAT1 activator project, U3A cells, luciferase, luminescence; AID 1316, 2008; 1,200 tested, 46% active; shares compounds with STAT1 activator; activation (% of control), % at 5.7 µM; IL-6; cells lack STAT1; 100 = IL-6 alone, no compound effect;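 active means activation above the solvent-only control well mean plus 3 SD, set per plate batch, cut at about 110% in these data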;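 further: 0% = no luminescence and 100% = median IL-6 plus DMSO wells; higher means more STAT3 reporter activation so hits are non-selective activators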
Numbers without * were called inactive; . = no result given. In the library only some 4.8% were active in any assay of this set; here they are far more common.

SMILES | APP 5UTR inh | STAT1 activator | APP 5'UTR act | FLuc act counter | NF-kB expr up | FLuc inhib CS | STAT1 act conf | NFkB act STAT1ct | STAT3 act 2
O=C(COc1ccccc1)NC1=NCCS1 | 6 | 122 | -6 | 0.7 | 1.2 | 31 | . | . | .
Cc1ccc2nc(NC(=O)COC(=O)c3ccncc3)sc2c1 | -25 | 123 | 25 | 0.9 | 1.9 | 7 | . | . | .
O=C1C(=Cc2ccco2)C(=O)c2ccccc21 | -17 | 101 | 17 | 0.8 | 1.1 | 16 | . | . | .
c1ccc(-c2cc3nccc(-c4ccccn4)n3n2)cc1 | -100 | 160* | 100 | 0.9 | 3.2 | 14 | 188* | 135* | 117*
CN1/C(=C\C(=O)c2cccs2)Sc2ccccc21 | -168 | 169* | 168* | 0.2 | 7.5* | 82* | 222* | 117 | 161*
CC(C(O)C12CC3CC(CC(C3)C1)C2)N1CCCCC1 (stereo not given) | -12 | 105 | 12 | 1.1 | 1 | -8 | . | . | .
OCCCn1c(-c2ccccc2)csc1=Nc1ccccc1 | -6 | 96 | 7 | 1 | 1.1 | -4 | . | . | .
Cc1ccc(CCN2C(=O)c3ccccc3C2C(=O)NCc2cccnc2)cc1 (stereo not given) | -25 | 84 | 25 | 1.1 | 1.2 | -9 | . | . | .
Cc1ccc2c(c1)N=C(c1ccc(F)cc1)CO2 | -86 | 164* | 86 | 0.6 | 2.8 | 36 | 195* | 144* | 111*
Cc1cc(NCc2ccccn2)ccc1Br | -48 | 125 | 48 | 1 | 2 | 3 | . | . | .
CCCCOc1ccc(-c2csc(N)n2)cc1[N+](=O)[O-] | -142 | 156* | 142* | 0.7 | 5.4* | 30 | 192* | 141* | 110
Cc1c(C=O)c2ccccc2n1CC(=O)NCc1ccc2c(c1)OCO2 | -22 | 84 | 22 | 1 | 0.68 | -3 | . | . | .
CN(c1ccc(O)cc1)c1nc(-c2ccccc2)cs1 | -243 | 186* | 243* | 0.6 | 6.9* | 41 | 238* | 114 | 120*
OCC1(Cc2ccccc2)CCN(C2CCN(c3ccc(F)c(F)c3)CC2)CC1 | 7 | 89 | -7 | 1.1 | 0.8 | -6 | . | . | .
COC(=O)c1ccc(C(=O)OC)c(NC(=O)CSc2nc(-c3ccco3)cc(C(F)(F)F)n2)c1 | -14 | 103 | 14 | . | . | . | . | . | .
COC(=O)c1cn(C(=O)c2ccccc2Cl)c2ccccc12 | -10 | 97 | 10 | 1.1 | 0.8 | -7 | . | . | .
CN(C)C(=S)Nc1nc2ccccc2s1 | -63 | 165* | 63 | 0.9 | 9.1* | 10 | 170* | 138* | 83
Cc1cc(C)c(NC(=O)CSc2nnc(SCC(=O)Nc3c(C)cc(C)cc3C)n2N)c(C)c1 | -8 | 98 | 8 | 1 | 1.1 | -2 | . | . | .
CC(=O)Nc1cccc(-c2csc(Nc3ccc(C)cn3)n2)c1 | -206 | 217* | 206* | 0.3 | 7.6* | 71* | 329* | 139* | 99
CNC(=O)CN(c1cc(OCCOC)c(Cl)cc1Cl)S(=O)(=O)c1ccc(OC)cc1 | -4 | 96 | 4 | 1.1 | 1.1 | -8 | . | . | .
COc1ccc(-c2csc(NC(=O)c3ccco3)n2)cc1 | -137 | 153* | 137* | 0.8 | 4.2* | 16 | 164* | 127 | 99
CN1CCN(c2ccc(NC(=O)Cc3ccccc3)cc2)CC1 | -53 | 113 | . | 0.9 | 2.4 | 6 | . | . | .
Cc1cccnc1Nc1nc(-c2ccc(O)cc2)cs1 | -84 | 151* | 84 | 0.8 | 7.4* | 17 | 205* | 141* | 111*
CCOC(=O)c1sc(NC(=O)Nc2ccccc2Cl)cc1C | -220 | 186* | 220* | 0.2 | 4.2* | 80* | 295* | 113 | 96
CC1=CC(c2ccccc2)=Nc2ccc(C)cc2N1 | -182 | 165* | 182* | 0.6 | 5.4* | 45 | 202* | 130 | 131*
SMILES | APP 5UTR inh | STAT1 activator | APP 5'UTR act | FLuc act counter | NF-kB expr up | FLuc inhib CS | STAT1 act conf | NFkB act STAT1ct | STAT3 act 2
CCOC(=O)C1(Cc2ccccc2Cl)CCN(C(=O)CN2CCOC2=O)CC1 | -69 | 160* | 69 | 1 | . | -4 | 172* | 142* | 117*
O=c1c(-c2nc3ccccc3s2)cccn1Cc1ccccc1 | -82 | 161* | 82 | 0.9 | 3.7* | 10 | 211* | 130 | 106
N#CC(=C1CCCC1)c1nc(-c2ccccc2)cs1 | -99 | 166* | 99 | 0.5 | 8.1* | 54* | 215* | 154* | 122*
COc1ccc(C=Nc2cccc3c(=O)[nH][nH]c(=O)c23)c2ccccc12 | -14 | 102 | 14 | 1.1 | 1.1 | -9 | . | . | .
O=C(CSc1ccc(Cl)cc1)Nc1cccc(-c2nc3ccccc3[nH]2)c1 | -19 | 121 | 19 | 1 | 1.4 | -2 | . | . | .
Cc1ccc(-c2nc3sc4c(c3c(=O)n2N)CCCC4)cc1 | -143 | 178* | 143* | 0.9 | 5.1* | 12 | 224* | 143* | 105
COc1ccc(Nc2ncnc3c2oc2ccccc23)cc1 | -117 | 163* | 117 | 0.9 | 3.4* | 8 | 204* | 134* | 104
CCCCC(CC)C(=O)Nc1ccc(C)c(O)c1 (stereo not given) | 8 | 94 | -8 | 1.1 | 1 | -10 | . | . | .
Cc1cc(CN2C(=O)c3ccccc3C2=O)cc(N2CCOCC2)c1 | -8 | 102 | 8 | 1 | 0.92 | -4 | . | . | .
